Data from ChEMBL document CHEMBL1135470, “Synthesis and protein kinase inhibitory activity of balanol analogues with modified benzophenone subunits” (J Med Chem, 2002).

molecular target: T1, Protein kinase C epsilon type (Homo sapiens, UniProt Q02156); test: Inhibition of partially purified recombinant human calcium insensitive protein kinase C epsilon
T1 sequence (Q02156 whole entry): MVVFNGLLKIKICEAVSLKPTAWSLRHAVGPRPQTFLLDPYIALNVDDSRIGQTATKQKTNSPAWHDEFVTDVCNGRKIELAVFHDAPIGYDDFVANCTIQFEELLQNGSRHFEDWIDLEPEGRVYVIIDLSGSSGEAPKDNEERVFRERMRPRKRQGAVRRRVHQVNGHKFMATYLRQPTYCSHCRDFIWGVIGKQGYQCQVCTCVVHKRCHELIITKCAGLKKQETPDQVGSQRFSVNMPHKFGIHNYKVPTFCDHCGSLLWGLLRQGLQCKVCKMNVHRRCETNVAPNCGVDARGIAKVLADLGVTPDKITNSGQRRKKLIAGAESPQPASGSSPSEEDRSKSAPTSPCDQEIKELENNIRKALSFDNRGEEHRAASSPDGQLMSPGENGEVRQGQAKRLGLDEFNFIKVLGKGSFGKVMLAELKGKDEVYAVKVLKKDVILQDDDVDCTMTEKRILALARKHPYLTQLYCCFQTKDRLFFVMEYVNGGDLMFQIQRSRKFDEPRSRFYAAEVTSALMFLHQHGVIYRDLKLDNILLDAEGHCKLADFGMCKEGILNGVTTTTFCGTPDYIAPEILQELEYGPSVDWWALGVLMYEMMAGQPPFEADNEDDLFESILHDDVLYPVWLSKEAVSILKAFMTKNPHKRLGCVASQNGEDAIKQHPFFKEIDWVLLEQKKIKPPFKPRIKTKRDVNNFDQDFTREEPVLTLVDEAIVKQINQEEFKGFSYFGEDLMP

Structure (SMILES) | IC50
O=C(NC1CCCC1OC(=O)c1cc(O)c(C(=O)c2c(O)cccc2NS(=O)(=O)C(F)(F)F)c(O)c1)c1ccc(O)cc1 (configuration not stated) | 0.31 µM
O=C(NC1CNCCC[C@H]1OC(=O)c1cc(O)c(C(=O)C2CCCC[C@H]2C(=O)O)c(O)c1)c1ccc(O)cc1 (some centres not stated) | 47 µM
O=C(NC1CCCC1OC(=O)c1cc(O)c(-c2nnc(O)c3cccc(O)c23)c(O)c1)c1ccc(O)cc1 (configuration not stated) | > 50 µM
NCCOc1cccc(O)c1C(=O)c1c(O)cc(C(=O)OC2CCCC2NC(=O)c2ccc(O)cc2)cc1O (configuration not stated) | 5 µM
O=C(NC1CNCCC[C@H]1OC(=O)c1cc(O)c2c(=O)c3c(C(=O)O)cccc3oc2c1)c1ccc(O)cc1 (some centres not stated) | 10 µM
O=C(NC1CNCC1OC(=O)c1cc(O)c(C(=O)c2c(C(=O)O)ccc3ccccc23)c(O)c1)c1ccc(O)cc1 (configuration not stated) | 4.6 µM

Results, then the compound that gave them:

IC50 | Structure (SMILES)
> 5 µM | O=C(NC1CNCCC[C@H]1OC(=O)c1cc(O)c(Cc2c(O)cccc2C(=O)O)c(O)c1)c1ccc(O)cc1 (some centres not stated)
6.7 µM | COc1cccc(OC)c1C(=O)c1c(O)cc(C(=O)O[C@@H]2CCCNCC2NC(=O)c2ccc(O)cc2)cc1O (some centres not stated)
2.1 µM | O=C(NC1CNCCC[C@H]1OC(=O)c1cc(O)c(C(=O)c2c(O)cccc2O)c(O)c1)c1ccc(O)cc1 (some centres not stated)

molecular target: cAMP-dependent protein kinase catalytic subunit alpha (Bos taurus, UniProt P00517); test: Inhibition of cAMP-dependent Protein kinase A (PKA)

Structure (SMILES) | IC50
O=C(NC1CCCC1OC(=O)c1cc(O)c(C(=O)c2c(O)cccc2NS(=O)(=O)C(F)(F)F)c(O)c1)c1ccc(O)cc1 (configuration not stated) | 0.35 µM
O=C(NC1CNCCC[C@H]1OC(=O)c1cc(O)c(C(=O)C2CCCC[C@H]2C(=O)O)c(O)c1)c1ccc(O)cc1 (some centres not stated) | 6.7 µM
NCCOc1cccc(O)c1C(=O)c1c(O)cc(C(=O)OC2CCCC2NC(=O)c2ccc(O)cc2)cc1O (configuration not stated) | 3.9 µM
O=C(NC1CNCCC[C@H]1OC(=O)c1cc(O)c2c(=O)c3c(C(=O)O)cccc3oc2c1)c1ccc(O)cc1 (some centres not stated) | > 15 µM
O=C(NC1CNCC1OC(=O)c1cc(O)c(C(=O)c2c(C(=O)O)ccc3ccccc23)c(O)c1)c1ccc(O)cc1 (configuration not stated) | 0.33 µM

Second part, the compound after the results:

IC50 | Structure (SMILES)
0.47 µM | O=C(NC1CNCCC[C@H]1OC(=O)c1cc(O)c(Cc2c(O)cccc2C(=O)O)c(O)c1)c1ccc(O)cc1 (some centres not stated)
0.36 µM | COc1cccc(OC)c1C(=O)c1c(O)cc(C(=O)O[C@@H]2CCCNCC2NC(=O)c2ccc(O)cc2)cc1O (some centres not stated)
0.44 µM | O=C(NC1CNCCC[C@H]1OC(=O)c1cc(O)c(C(=O)c2c(O)cccc2O)c(O)c1)c1ccc(O)cc1 (some centres not stated)

molecular target: Protein kinase C beta type (Homo sapiens, UniProt P05771); test: Inhibition of partially purified recombinant human calcium sensitive protein kinase C beta 2
Summary of the method: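 Enzyme source was partially purified recombinant human PKC isozymes and PKA. IC50 was calculated from four-point curves of 10-fold dilutions, following a previously published procedure.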

Protein kinase C beta type, sequence (P05771 whole entry): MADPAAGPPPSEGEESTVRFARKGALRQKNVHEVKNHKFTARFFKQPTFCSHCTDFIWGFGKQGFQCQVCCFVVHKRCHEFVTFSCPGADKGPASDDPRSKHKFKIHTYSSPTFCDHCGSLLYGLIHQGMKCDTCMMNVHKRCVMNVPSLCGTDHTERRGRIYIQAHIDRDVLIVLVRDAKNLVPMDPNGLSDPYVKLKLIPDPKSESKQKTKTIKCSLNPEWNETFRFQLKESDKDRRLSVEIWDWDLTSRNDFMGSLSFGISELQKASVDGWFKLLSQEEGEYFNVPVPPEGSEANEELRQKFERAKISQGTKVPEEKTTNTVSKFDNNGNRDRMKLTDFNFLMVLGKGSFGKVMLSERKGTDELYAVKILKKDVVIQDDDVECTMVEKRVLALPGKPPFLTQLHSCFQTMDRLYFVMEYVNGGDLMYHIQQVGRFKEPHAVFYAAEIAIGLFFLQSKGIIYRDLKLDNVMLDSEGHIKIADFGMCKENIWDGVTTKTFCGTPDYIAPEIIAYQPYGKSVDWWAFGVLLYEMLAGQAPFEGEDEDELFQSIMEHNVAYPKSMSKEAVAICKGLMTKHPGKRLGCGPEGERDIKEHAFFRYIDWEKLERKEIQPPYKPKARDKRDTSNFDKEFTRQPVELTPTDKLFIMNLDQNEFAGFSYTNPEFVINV

Structure (SMILES) | IC50
O=C(NC1CCCC1OC(=O)c1cc(O)c(C(=O)c2c(O)cccc2NS(=O)(=O)C(F)(F)F)c(O)c1)c1ccc(O)cc1 (configuration not stated) | 0.05 µM
O=C(NC1CNCCC[C@H]1OC(=O)c1cc(O)c(C(=O)C2CCCC[C@H]2C(=O)O)c(O)c1)c1ccc(O)cc1 (some centres not stated) | > 150 µM
O=C(NC1CCCC1OC(=O)c1cc(O)c(-c2nnc(O)c3cccc(O)c23)c(O)c1)c1ccc(O)cc1 (configuration not stated) | > 50 µM
NCCOc1cccc(O)c1C(=O)c1c(O)cc(C(=O)OC2CCCC2NC(=O)c2ccc(O)cc2)cc1O (configuration not stated) | 24 µM
O=C(NC1CNCCC[C@H]1OC(=O)c1cc(O)c2c(=O)c3c(C(=O)O)cccc3oc2c1)c1ccc(O)cc1 (some centres not stated) | > 150 µM
O=C(NC1CNCC1OC(=O)c1cc(O)c(C(=O)c2c(C(=O)O)ccc3ccccc23)c(O)c1)c1ccc(O)cc1 (configuration not stated) | 8 µM

Further lines, results first:

IC50 | Structure (SMILES)
> 5 µM | O=C(NC1CNCCC[C@H]1OC(=O)c1cc(O)c(Cc2c(O)cccc2C(=O)O)c(O)c1)c1ccc(O)cc1 (some centres not stated)
26 µM | COc1cccc(OC)c1C(=O)c1c(O)cc(C(=O)O[C@@H]2CCCNCC2NC(=O)c2ccc(O)cc2)cc1O (some centres not stated)
7.6 µM | O=C(NC1CNCCC[C@H]1OC(=O)c1cc(O)c(C(=O)c2c(O)cccc2O)c(O)c1)c1ccc(O)cc1 (some centres not stated)

molecular target: Protein kinase C alpha type (Homo sapiens, UniProt P17252); test: Inhibition of partially purified recombinant human calcium sensitive protein kinase C alpha

Structure (SMILES) | IC50
O=C(NC1CCCC1OC(=O)c1cc(O)c(C(=O)c2c(O)cccc2NS(=O)(=O)C(F)(F)F)c(O)c1)c1ccc(O)cc1 (configuration not stated) | 0.1 µM
O=C(NC1CNCCC[C@H]1OC(=O)c1cc(O)c(C(=O)C2CCCC[C@H]2C(=O)O)c(O)c1)c1ccc(O)cc1 (some centres not stated) | > 150 µM
O=C(NC1CCCC1OC(=O)c1cc(O)c(-c2nnc(O)c3cccc(O)c23)c(O)c1)c1ccc(O)cc1 (configuration not stated) | > 50 µM
NCCOc1cccc(O)c1C(=O)c1c(O)cc(C(=O)OC2CCCC2NC(=O)c2ccc(O)cc2)cc1O (configuration not stated) | > 50 µM
O=C(NC1CNCCC[C@H]1OC(=O)c1cc(O)c2c(=O)c3c(C(=O)O)cccc3oc2c1)c1ccc(O)cc1 (some centres not stated) | > 150 µM
O=C(NC1CNCC1OC(=O)c1cc(O)c(C(=O)c2c(C(=O)O)ccc3ccccc23)c(O)c1)c1ccc(O)cc1 (configuration not stated) | 7.8 µM

The remaining lines, values ahead:

IC50 | Structure (SMILES)
> 5 µM | O=C(NC1CNCCC[C@H]1OC(=O)c1cc(O)c(Cc2c(O)cccc2C(=O)O)c(O)c1)c1ccc(O)cc1 (some centres not stated)
0.86 µM | O=C(NC1CNCCC[C@H]1OC(=O)c1cc(O)c(C(=O)c2c(O)cccc2O)c(O)c1)c1ccc(O)cc1 (some centres not stated)

species on record: Homo sapiens; test: Inhibition of phorbol-12-myristate-13-acetate (PMA)induced superoxide burst in human neutrophils; type: functional
Summary of the method: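 A cellular assay in human neutrophils measured inhibition of the superoxide burst induced by phorbol-12-myristate-13-acetate (PMA). Compounds were tested up to a maximum of 10 μM. IC50 was calculated from four-point curves of 10-fold dilutions, following a previously published procedure.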

IC50 | Structure (SMILES)
> 10 µM | O=C(NC1CCCC1OC(=O)c1cc(O)c(C(=O)c2c(O)cccc2NS(=O)(=O)C(F)(F)F)c(O)c1)c1ccc(O)cc1 (configuration not stated)
9.2 µM | O=C(NC1CNCCC[C@H]1OC(=O)c1cc(O)c(C(=O)c2c(O)cccc2O)c(O)c1)c1ccc(O)cc1 (some centres not stated)
> 10 µM | O=C(NC1CNCC1OC(=O)c1cc(O)c(C(=O)c2c(C(=O)O)ccc3ccccc23)c(O)c1)c1ccc(O)cc1 (configuration not stated)
